Experimental data from PubChem BioAssay.
A number with no mark means an inactive call. Records with an inconclusive call do not appear. Calls of active or inactive are those of the source.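 How the source made its calls, unless noted: active means viability increase at or above a cutoff of the median across tested compounds plus 3 SD (cut at about 8.5% in these data, passing the limit was not always enough); inconclusive means some gains above the cutoff, reason not given; inactive means the rest.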

Key:
[1] = S. cerevisiae growth inhibition in permissive medium (OD615), pilot counter-assay for S. cerevisiae lifespan shortening project, permissive growth control (AID 705;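 active means growth inhibition above 25% in both replicates, a cutoff set 3 SD above the mean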); conditions: OD615, 24 h, at 10 µM, stronger effect = higher value
How it was run: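 Material: engineered DeaD yeast; compound dosing: one dose 10 µM, DMSO 0.25% final; measure: yeast growth inhibition indicated by reduced 24 h OD615; detection: OD615 turbidity read; incubation: cells pre-grown 4 h, then 24 h compound exposure, 30 °C humidified; medium: permissive synthetic complete medium with raffinose and galactose carbon sources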

[2] = S. cerevisiae growth inhibition in restrictive medium, OD615, pilot screen, restrictive growth control, yeast lifespan reduction project (AID 706;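 active means growth inhibition above a set limit, 3 SD over mean compound inhibition, in both replicates, cut at about 43% in these data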;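 further: modified DeaD lifespan yeast strain shifted to restrictive glucose medium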); conditions: OD615, 48 h, at 10 µM, stronger effect = higher value
How it was run: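 material = engineered S. cerevisiae DeaD strain | medium = glucose-based CSMM-D restrictive medium | times = 4 h pre-incubation, 48 h exposure at 30 °C | technique = OD615 absorbance reading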

[3] = doxorubicin toxicity protection in MRP-1 cells – H69AR cells, CellTiter-Glo, duplicate, MRP-1 activator project, pilot screen (AID 807); conditions: H69AR viability with doxorubicin, CellTiter-Glo luminescence; at 10 µM; stronger effect = higher value;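 further: compound pretreatment 18-22 h then 72 h combined with doxorubicin; 0% = doxorubicin alone and 100% = vehicle without doxorubicin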
[4] = viability of HCT116 without oncogenic beta-catenin – human colon tumor cells, pilot screen (AID 823;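 active means cell viability at or below a set limit in both duplicate runs, the limit being the all-compound median minus 4 SD, cut at about 23% in these data, passing the limit was not always enough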;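 further: 0% = wells killed by 20 µM Hyamine and 100% = untreated DMSO cell wells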); conditions: HCT116 beta-catenin knockout viability, CellTiter-Glo, 60 h; at 10 µM; stronger effect = lower value
[5] = viability of PTEN-null HCT116 cells – cell-based, HCT116 clonal line, CellTiter-Glo, pilot screen (AID 824;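 active means viability at or below 27.92% in each of two runs, the all-compound median minus 4 SD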;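 further: 0% = 20 µM Hyamine control and 100% = vehicle cell control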); conditions: HCT116 PTEN-deleted viability, 60 h, at 10 µM, stronger effect = lower value
[6] = RAM pathway blockade in budding yeast – dse1pr::URA3 reporter, 5-FOA selection, pilot screen (AID 869;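 active means inhibition over a set limit, the all-compound mean plus 3 SD, in both replicate runs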;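 further: 0% = DMSO wells with no growth and 100% = 10 µM 1-NA-PP1 with full growth; RAM network block rescues cells from 5-FOA so hits raise OD615 growth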); conditions: S. cerevisiae dse1pr::URA3 5-FOA growth, OD615, 2 d; at 10 µM; stronger effect = higher value; strain carries analog-sensitive mutant Cbk1 kinase
[7] = RAM signaling pathway blockade in yeast – S. cerevisiae, Pdr1DBD-CYC8 efflux-inhibited sensitized strain, primary screen (AID 1298;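 active means RAM network inhibition above 8.4% in each of two replicates, 3 SD over the compound average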;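 further: 0% = DMSO untreated cells without growth and 100% = 10 µM 1-NA-PP1 full growth; higher means more yeast growth rescued from 5-FOA killing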); conditions: S. cerevisiae cbk1-as DSE1-URA3 strain, 5-FOA growth OD615, 2 d; at 50 µM; stronger effect = higher value

Compound	growth inhibition [1]	growth inhibition [2]	viability increase [3]	viability [4]	viability [5]	inhibition [6]	RAM network inhibition [7]
Cc1c(C)n(C(=O)CSc2nncn2C)c2ccccc12	3.06%	12.8%	-2.73%	93.2%	98.1%	0.94%	3%
COc1ccc(CNC(=O)Cn2cc3c(n2)CCCCC3)cc1	2.42%	-0.895%	-2.29%	102%	91.9%	0.54%	-1.07%
Cc1c(C(=O)OC2CCCC2)[nH]c2c1C(=O)CC(c1ccco1)C2 (configuration not stated)	-6.06%	-12.3%	-5.41%	15.4% (active)	17.7% (active)	1.86%	0.11%
Cc1ccc(CNC(=O)c2cc3c(=O)n(C)c4ccccc4c3n2C)o1	1.32%	0.445%	-4.08%	106%	104%	2.61%	4.84%
CC(C)C(NC(=O)CN1C(=O)c2ccccc2S1(=O)=O)C(C)C	-10%	-13%	-2.05%	98.8%	94.3%	1.4%	-1.56%
CCOC(=O)C1CCCN(C(=O)Cn2nc(CC)n3c(cc4sccc43)c2=O)C1 (configuration not stated)	-3.41%	-9.06%	-0.92%	105%	105%	1.33%	8.75%
CC(C)(C)NC(=O)c1cnn2c1NC(c1ccc(F)cc1)CC2C(F)(F)F (configuration not stated)	-14.6%	-18.1%	-0.08%	89.5%	87.1%	3.81%	6.9%
CN(C)c1nc(N)nc(-c2cccnc2)n1	-0.465%	3.66%	0.55%	102%	103%	1.14%	5.69%
O=C(c1ccc(CS(=O)(=O)c2c(Cl)cccc2Cl)o1)N1CCCC1	-1.83%	-21%	-1.96%	103%	93.2%	2.21%	-0.84%
Cc1occc1C(=O)NCc1cccs1	-6.07%	-2.95%	-1.27%	91%	95.9%	0.455%	-0.16%
O=C1C(=C(O)c2ccccc2)C(=O)c2ccccc21	-20.4%	2.15%	-3.04%	107%	103%	-0.26%	-1.88%
Cn1c(=O)c2c(nc(CN3CCN(CCO)CC3)n2Cc2ccccc2Cl)n(C)c1=O	4.8%	-2.67%	-3.91%	98.2%	96.2%	0.875%	4.94%
COCCn1c(SCC(=O)N2CCN(c3ccccc3)CC2)nc2c(c1=O)SC(C)C2 (configuration not stated)	10.7%	10.7%	-3.54%	103%	92.9%	1.65%	2.75%
CCOC(=O)C1C(=O)N(C(=O)c2cncc(Br)c2)CC1c1ccccc1 (configuration not stated)	-0.835%	8.88%	-0.37%	101%	106%	0.985%	9.56%
CC(=O)Nc1ccc(S(=O)(=O)NCc2ccc3c(c2)cc(C)n3C)cc1	8.2%	10.1%	0.21%	101%	99.2%	3.49%	2.12%
COc1cc(-c2nc(-c3cccc(C)c3)no2)cc(OC)c1OC	-5.34%	-14.7%	0.46%	81.3%	81%	2.26%	9.46%
Cc1cc(N2CCOCC2)c2c(N)c(Br)cc(C)c2n1	-14%	-15.8%	-5.84%	80.1%	76.4%	1.16%	3.17%
COc1cccc(-n2c(=O)[nH]cc(C(=O)Nc3ccc4c(c3)OCCO4)c2=O)c1	-8.56%	-1.22%	-1.26%	105%	101%	3.17%	5.22%

Compound	growth inhibition [1]	growth inhibition [2]	viability increase [3]	viability [4]	viability [5]	inhibition [6]	RAM network inhibition [7]
CCC(=O)N1c2ccccc2NC2=C(C(=O)CC(c3ccco3)C2)C1c1ccco1 (configuration not stated)	-7.69%	7.1%	-1.65%	92.4%	92.4%	0.915%	-0.58%
COCCNC(=O)c1cc2c(=O)n3cccc(C)c3nc2n1C	-9.01%	-20.7%	-5.8%	34.3%	33.9%	1.85%	3.01%
CC(C)N1C(=O)CCC1C(=O)N1CCN(c2ccccn2)CC1 (configuration not stated)	-11.9%	-15.7%	0.54%	107%	103%	0.845%	1.45%
CCOC(=O)Nc1ccc2c(c1)N(C(=O)N(C)C)c1ccccc1CC2	-8.91%	-0.49%	-1.82%	96.8%	96%	-0.31%	2.67%
O=C1NCCCC1C(=O)NCCNC(=O)C(F)(F)F (configuration not stated)	-4.04%	-0.705%	-1.47%	101%	94.7%	0.3%	4.25%
O=C(Cn1nc(Cc2cccnc2)c2ccccc2c1=O)NCCCN1CCCC1=O	3.02%	-5.47%	-0.8%	103%	97.3%	0.75%	0.25%
Cc1cccc(C)c1OCC(O)Cn1ccnc1C (configuration not stated)	1.01%	0.215%	-1.6%	81.1%	84.7%	1.08%	-0.1%
CCOCCn1c(SCC(=O)OCc2ccccc2)nc2c1c(=O)[nH]c(=O)n2C	-13.7%	-14.2%	-0.57%	104%	101%	0.495%	3.42%
Cc1cc(C)cc(OCCCCCNCCO)c1	-8.19%	-14.7%	-3.03%	87.6%	86.5%	2.79%	2.47%
Cc1nnc(NC(=O)C(C)Sc2nncn2C)s1 (configuration not stated)	-15.9%	-22.2%	3.71%	107%	94.8%	1.18%	1.06%
O=C(NCCc1ccccc1)C1CCN(C(=O)c2sccc2-n2cccc2)CC1	-0.295%	-8.75%	-1.15%	101%	93.8%	3.48%	4%
CCCCSCc1[nH]c(=O)[nH]c1C(=O)CCCCC(=O)OCC	-12.8%	-1.29%	-3.65%	99.4%	100%	0.975%	2.54%
CCOC(=O)c1sc(/N=C/N(C)C)c(C(=O)OCC)c1C	-5.24%	0.92%	-3.82%	95.3%	90.4%	1.98%	7.56%
NC(=O)C1CCN(CCCNC2CC(=O)N(Cc3ccc(N4CCCC4=O)cc3)C2=O)CC1 (configuration not stated)	-14.8%	-4.07%	-0.01%	98.7%	98.7%	1.15%	5.68%
CCOc1ccc2nc(NC(=O)c3ccoc3C)sc2c1	1.53%	-12.2%	-6.35%	19.1% (active)	17.1% (active)	1.03%	2.4%
CCCCNC(=O)c1ccc2c(c1)N(CC)C(=O)c1ccccc1S2(=O)=O	-1.9%	-1.83%	0.81%	93.8%	87.3%	0.255%	-2.03%
O/N=C1/CCc2cccc3cccc1c23	-11.1%	0.79%	-3.93%	96.1%	103%	2.06%	-0.11%
CN1CCN(CCCNC(=O)c2ccc(CS(=O)(=O)c3ccc(Br)cc3)o2)CC1	-7.34%	-12.5%	-1.18%	95.3%	90.8%	1.38%	-0.99%
